MEKK3 PB1 HTS: raises or lowers MEK5 binding to the human MEKK3 PB1 domain. bead-based flow cytometry, Alexa488-MEK5 binding to MEKK3; actives lie on both sides; 0 = blocked by unlabeled MEK5, 100 = vehicle. binding response (% of control), % at 10 µM. 290,000 tested, 1.4% active;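 active = binding response more than 3 SD above or below the average of its plate-row segment, actives on both sides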;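 also: Alexa488 bead fluorescence after subtracting the streptavidin-only scavenger bead signal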
Target sequence (Q99759 whole entry, looked up, the tested form may be a part): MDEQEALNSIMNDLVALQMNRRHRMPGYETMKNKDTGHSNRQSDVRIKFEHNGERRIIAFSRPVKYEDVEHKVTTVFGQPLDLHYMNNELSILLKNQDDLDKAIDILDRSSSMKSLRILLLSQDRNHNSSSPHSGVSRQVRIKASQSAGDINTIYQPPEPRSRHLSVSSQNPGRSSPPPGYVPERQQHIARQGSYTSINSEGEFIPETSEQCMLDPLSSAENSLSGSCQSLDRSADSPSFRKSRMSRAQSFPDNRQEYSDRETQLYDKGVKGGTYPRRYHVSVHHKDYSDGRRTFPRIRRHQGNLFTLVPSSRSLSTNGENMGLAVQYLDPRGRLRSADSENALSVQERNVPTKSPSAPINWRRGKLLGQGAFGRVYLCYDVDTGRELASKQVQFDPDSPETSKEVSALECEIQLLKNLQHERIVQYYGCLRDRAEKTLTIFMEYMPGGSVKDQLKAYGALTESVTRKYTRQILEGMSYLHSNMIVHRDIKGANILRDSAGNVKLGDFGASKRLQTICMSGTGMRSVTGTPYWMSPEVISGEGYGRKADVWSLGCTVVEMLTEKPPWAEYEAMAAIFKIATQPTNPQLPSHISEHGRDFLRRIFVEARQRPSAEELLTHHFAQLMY
Arrestin-AP2 inh: human beta-arrestin and AP2 interaction inhibition. 340,000 tested, 0.31% active. inhibition, % at 10 µM. AID 504490. FITC-arrestin peptide / GST-AP2 beads, flow cytometry; AP2 beta2 appendage carries R879A mutation;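 active = inhibition above a set limit, near 3 SD of compounds lacking own fluorescence, cut at about 54% in these data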;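 also: plate controls were DMSO wells for no effect and 5 µM unlabelled arrestin peptide for full effect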
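System: GST-AP2 R879A glutathione beads; medium: PBS, Tween 20 0.05%, BSA 0.1%; reagent: fluorescein-tagged arrestin peptide at 50 nM final; schedule: pre-incubation 12 min, peptide binding 1 h, room temperature; detection: flow cytometry, FL1 (488/535 nm); read-out: inhibition as reduced fluorescein signal on beads, percent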
MEKK2 WT-MEK5: raises or lowers MEK5 binding to wildtype human MEKK2 PB1 domain | Q9Y2U5 | binding response (% of control), % at 10 µM | 290,000 tested, 1.1% active | AID 1531 | bead flow cytometry, Alexa488-MEK5 binding to MEKK2 WT; actives lie on both sides; in the data active = binding response below about 67% or above about 130%
MEKK2mut PB1 HTS: signal of MEK5 binding to mutant human MEKK2 PB1 domain; bead flow cytometry, Alexa488-MEK5 binding to MEKK2 mutant; percent response, % at 10 µM; 290,000 tested, 0.35% active; AID 1530; in the data active = percent response above about 24%, passing the limit was not always enough
MEKK2wt confirm: raises or lowers MEK5 binding to wildtype human MEKK2, retest | shares compounds with MEKK3 PB1 HTS | binding response (% of control), % at 10 µM | 5,900 tested, 2.4% active | AID 1892 | bead flow cytometry, Alexa488-MEK5 binding to MEKK2 WT; actives lie on both sides; in the data active = binding response below about 16% or above about 210%; inactive = in between
MEKK2mut confirm: signal of MEK5 binding to mutant human MEKK2, retest. shares compounds with MEKK3 PB1 HTS. bead flow cytometry, Alexa488-MEK5 binding to MEKK2 mutant. percent response, % at 10 µM. 5,900 tested, 2% active; in the data active = percent response mostly above about 71%, no sharp cut-off; inactive = mostly below about 38%;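 also: higher means compound restores mutant binding toward wildtype level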
MEKK3-MEK5 inh: MEKK3-MEK5 PB1 inhibition, single concentration confirmation | shares compounds with MEKK3 PB1 HTS | bead flow cytometry, Alexa488-MEK5 binding to MEKK3; stronger effect = lower value | binding response (% of control), % at 10 µM | 5,900 tested, 1.8% active | AID 1894;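 active = binding response below 72% of control, or above a set upper limit, though filed actives all read lower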;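 also: 100% = DMSO only wells and 0% = binding blocked by excess unlabeled MEK5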
Active calls of the source: *; nt = not tested or not shown; [ ] = dose if it differs, or a comment. Most compounds without a hit are left out; they make up all but 2.3% or so of the library.

SMILES	MEKK3 PB1 HTS	Arrestin-AP2 inh	MEKK2 WT-MEK5	MEKK2mut PB1 HTS	MEKK2wt confirm	MEKK2mut confirm	MEKK3-MEK5 inh
CCN(CC)S(=O)(=O)c1cccc(C(=O)N/N=C/c2cccc(O)c2O)c1	100	49	99	-2	nt	nt	nt
CCc1ccc(NC(=O)CNC(=O)[C@@H]2Cc3ccccc3CN2)cc1	103	2	106	1	nt	nt	nt
O=C(Cn1cnc2ccccc21)N/N=C/c1cccs1	129*	-13	100	2	105	-2	103
NS(=O)(=O)c1ccc(Nc2ccc3nonc3c2[N+](=O)[O-])cc1	133*	4	110	2	98	-4	100
O=C(NC(=S)N1CCN(Cc2ccc3c(c2)OCO3)CC1)c1cccc(Br)c1	108	8	108	-1	nt	nt	nt
O=C(NCCCN1CCOCC1)C1CC(=O)N(CCc2ccccc2)C1 (stereo not given)	100	4	103	2	nt	nt	nt
CCCCN1C(=O)C(=O)N(CC(=O)Nc2cc(OCC)c(N3CCOCC3)cc2OCC)C1=O	87	36	80	-16	nt	nt	nt
CN(C)CCc1cc2c(c3c1ccc1ccccc13)OCO2	110	13	174*	19	141	25	105
CCn1nnc2cc(C(=O)Nc3cccc(S(=O)(=O)N(C)C)c3)ccc21	nt	1	nt	nt	nt	nt	nt
CC(C)CNC(=O)CN1C(=O)NC(Cc2c[nH]c3ccccc23)C1=O (stereo not given)	67*[inhibitor]	-14	76	-27	110	9	105
O=C(NN=C1c2ccccc2-c2ccccc21)c1ccccc1Br	4.0*[inhibitor]	-5	8.0*[inhibitor]	-24	99	1	102
O=C(CNc1cc(S(=O)(=O)N2CCCC2)ccc1OCC(F)(F)F)Nc1ccc(SC(F)F)cc1	144*	3	115	1	90	-13	100
O=C(Cn1cc2c(n1)CCCC2)NCCCN1CCCC1	102	-4	134*	2	113	4	94
N/C(=N\OS(=O)(=O)c1ccccc1)c1cccnc1	130*	2	106	0	109	7	108
COC(=O)c1cccc(-n2c(C)cc(C=O)c2C)c1	127	2	105	0	nt	nt	nt
CN(CC(=O)Nc1ccccc1C(=O)NC1CC1)Cc1cccs1	nt	-8	nt	nt	nt	nt	nt
CCOC(=O)c1c(C)[nH]c(C(=O)COC(=O)COc2ccccc2C=O)c1C	70*[inhibitor]	-5	91	-2	98	2	101
Nn1c(SCC(=O)NC2CCS(=O)(=O)C2)nc2scc(-c3ccccc3)c2c1=O (stereo not given)	nt	-7	nt	nt	nt	nt	nt
CSCCC(NS(=O)(=O)c1ccccc1F)C(=O)NCc1ccncc1 (stereo not given)	nt	-5	nt	nt	nt	nt	nt
CCOC(=O)/C(C#N)=C\c1c(OCC)n(CC)c2ccccc12	134*	-1	109	1	104	1	106
O=C(Cc1ccc([N+](=O)[O-])cc1)c1ccccc1	nt	12	nt	nt	nt	nt	nt
O=[N+]([O-])c1ccc(N/N=C/c2sc(N3CCOCC3)nc2-c2ccccc2)c(S(=O)(=O)Nc2ccc(Cl)cc2)c1	11*[inhibitor]	-7	nt	-32	79	-9	82
C[C@@H](CN1C2=NC[C@H](Cc3ccc(O)cc3)N2C[C@H]1Cc1ccc(O)cc1)NC(=O)CCC1CCCCC1	105	-9	141*	27	129	11	101
Cc1ccc(-n2c(-c3cccs3)nc3nc4ccccc4nc32)cc1	122	nt	91	-1	nt	nt	nt
CN(CC(=O)Nc1ccccc1C(F)(F)F)C(=O)CSc1nnc(-c2ccncc2)n1C	nt	-11	nt	nt	nt	nt	nt
SMILES	MEKK3 PB1 HTS	Arrestin-AP2 inh	MEKK2 WT-MEK5	MEKK2mut PB1 HTS	MEKK2wt confirm	MEKK2mut confirm	MEKK3-MEK5 inh
Cc1ccc(S(=O)(=O)N2CCOCC2)cc1NC(=O)COC(=O)c1ccc(OCc2c(C)noc2C)cc1	96	-9	99	-2	nt	nt	nt
Cc1cc(NC(=O)COC(=O)CCS(=O)(=O)c2ccc(C)c(C)c2)no1	102	7	105	7	nt	nt	nt
Cc1ccc2nc(NCC(N)=O)nc(-c3ccccc3)c2c1	88	nt	84	-4	nt	nt	nt
COCCn1c(SCC(=O)NC2CC2)nc2ccccc21	nt	-4	nt	nt	nt	nt	nt
CCOc1cccc(-c2c(C(=O)N/N=C/c3ccc(C)o3)nnn2-c2nonc2N)c1	103	-14	106	1	nt	nt	nt
Cc1cc(C)n2nc(SCC(=O)N3CCC(C(=O)O)CC3)nc2n1	nt	9	nt	nt	nt	nt	nt
COCCOc1cc(NC(=O)CS(=O)(=O)CC(=O)N(C)C)c(Cl)cc1Cl	96	-5	95	1	nt	nt	nt
CS(=O)(=O)N1N=C(c2cccs2)CC1c1ccccc1F (stereo not given)	99	22	-4.0*[inhibitor]	3	102	6	105
NS(=O)(=O)c1ccc(NC(=O)COC(=O)C2CCCCC2)cc1	92	-5	94	-1	nt	nt	nt
COc1ccccc1NS(=O)(=O)c1cc(NC(=O)c2[nH]c(C)c(C(C)=O)c2C)ccc1N1CCOCC1	101	-7	103	0	nt	nt	nt
Cc1ccc(NC(=O)CN(C)S(=O)(=O)c2cccc3cccnc23)c(C)c1	134*	-4	109	27	110	9	107
CCN1CCCC1CNC(=O)c1ccc2c(c1)N(Cc1ccccc1F)C(=O)c1ccccc1S2(=O)=O (stereo not given)	99	25	118	4	nt	nt	nt
NC(=S)N/N=C1\CC(n2nnn(-c3cccc(Cl)c3)c2=S)C2COC1O2 (stereo not given)	100	7	96	-5	nt	nt	nt
Cc1nnc(NCc2n[nH]c(=O)c3ccccc23)c2ccccc12	31*[inhibitor]	6	41*[inhibitor]	-6	95	-2	93
Cc1cccc(C)c1OCCN1CCCC1	104	0	108	4	nt	nt	nt
O=C(COc1ccccc1)NCc1nnc2c3ccccc3c(-c3ccccc3)nn12	149*	2	108	0	107	6	105
O=C(CC1CCCCC1)NCc1ccccn1	122*	-1	122	6	120	15	103
Cc1cc(Cl)ccc1NC(=S)N(CCCN1CCOCC1)Cc1cccs1	128*	nt	106	0	108	3	105
Clc1ccccc1/C=N/NC1=Nc2cccc3cccc1c23	106	11	102	2	nt	nt	nt
Cn1cnnc1Sc1ccc(C(=O)OCC(=O)Nc2ccccc2)cc1[N+](=O)[O-]	102	-9	100	3	nt	nt	nt
C/C=C(\C)C(=O)NCCN1C2=NC[C@@H](C)N2C[C@H]1Cc1ccc(O)cc1	102	15	111	9	nt	nt	nt

Screens: PubChem, NMMLSC
